Results of several laboratories.
Compare with care: the assays were run in different laboratories.
Target: Atypical kinase COQ8B, mitochondrial (COQ8B, Homo sapiens, UniProt Q96D53)
One construct used (Q96D53 1-544): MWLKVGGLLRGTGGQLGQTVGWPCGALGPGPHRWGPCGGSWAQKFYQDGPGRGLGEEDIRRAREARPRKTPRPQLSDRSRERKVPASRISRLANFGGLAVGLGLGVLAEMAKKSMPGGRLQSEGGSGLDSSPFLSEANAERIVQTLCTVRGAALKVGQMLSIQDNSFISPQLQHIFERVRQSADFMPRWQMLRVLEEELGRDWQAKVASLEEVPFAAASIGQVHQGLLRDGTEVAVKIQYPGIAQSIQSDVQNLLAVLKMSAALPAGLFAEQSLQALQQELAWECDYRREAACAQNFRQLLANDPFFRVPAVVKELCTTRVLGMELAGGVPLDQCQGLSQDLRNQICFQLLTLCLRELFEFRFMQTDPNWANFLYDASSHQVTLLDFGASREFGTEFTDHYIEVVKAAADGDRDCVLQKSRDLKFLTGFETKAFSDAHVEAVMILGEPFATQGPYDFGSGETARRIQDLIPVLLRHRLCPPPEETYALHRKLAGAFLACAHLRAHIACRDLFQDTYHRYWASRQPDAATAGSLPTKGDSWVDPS

Compound | effect on | method | concentration | remaining binding [%]
CC1CCCN1c1nccc(-c2cnn3ncccc23)n1 (stereo not shown) | binding | – | 1 µM | 68
CCN1CCN(Cc2ccc(C(=O)Nc3ccc(C)c(Oc4ccc5c(c4)CC(=O)N5)c3)cc2C(F)(F)F)CC1 | binding | competition with immobilised ligand | 1 µM | 80
CN(C(=O)c1ccccc1)c1cc(N(C)c2ccc3c(c2)CCc2ccc(C(=O)NCCN4CCOCC4)cc2C3=O)ccc1F | cell-free assay | competition with immobilised ligand | 1 µM | 100
C[C@@H]1CCN(c2nccc(-c3cnn4ncccc34)n2)C1 | binding | – | 1 µM | 89
O=C(NCC1CCOCC1)c1n[nH]cc1NC(=O)c1c(F)cccc1F | binding | competition with immobilised ligand | 1 µM | 85
Nc1ncc2c(n1)-c1c([nH]c3ccc(C#CC4CC4)cc13)CCCC2 | binding | competition with immobilised ligand | 1 µM | 90
c1cncc(-c2cccc(Nc3nccc(NC4CCCCC4)n3)c2)c1 | binding | competition with immobilised ligand | 10 µM | 24
CS(=O)(=O)c1cc(C2(NC(=O)c3cncc4c3cnn4-c3ccc(F)cc3)CC2)ccn1 | cell-free assay | competition with immobilised ligand | 1 µM | 100
O=C(c1ccc(Nc2ncc(Cl)c(-c3ccc(Cl)s3)n2)cc1)N1CCC(N2CCCC2)CC1 | binding | competition with immobilised ligand | 1 µM | 21
CS(=O)(=O)N1CCCC(NC(=O)[C@H](CCC2CCCCC2)NC(=O)c2ccc(CNC(=O)c3cnc4ccccn34)cc2)C1 (stereo partly shown) | cell-free assay | competition with immobilised ligand | 0.1 µM | 100
Cc1cnc(Nc2ccc(C(=O)N3CCC(N4CCCC4)CC3)cc2)nc1-c1cc2ccccc2s1 | binding | competition with immobilised ligand | 1 µM | 34
c1cnn2ncc(-c3ccnc(N4CCC45COC5)n3)c2c1 | binding | – | 1 µM | 100
C[C@@H]1CN(c2cc(-c3n[nH]c4ccc(OC5(C)CC5)cc34)ncn2)C[C@H](C)O1 | cell-free assay | competition with immobilised ligand | 0.1 µM | 72
C=CC(=O)N1CCC(C(=O)NCC(=O)N2CCN(c3nc(-c4cnc(N)nc4C(F)F)nc(N4CCOCC4)n3)CC2)CC1 | binding | competition with immobilised ligand | 1 µM | 100
CN(C)c1nccc(-c2cnn3ncccc23)n1 | binding | – | 1 µM | 100
CNC(=O)Nc1ccc2c(c1)[C@@]1(CC2)OC(=O)N(CC(=O)N(Cc2ccc(F)cc2)[C@@H](C)C(F)(F)F)C1=O | cell-free assay | competition with immobilised ligand | 1 µM | 95
COc1ccnn2ncc(-c3ccnc(N(C)C)n3)c12 | binding | – | 1 µM | 96
COc1cnc(Nc2cccc(S(N)(=O)=O)c2)nc1N1CCN(c2ccccc2)CC1 | binding | competition with immobilised ligand | 1 µM | 85
N[C@H]1CCN(c2nccc(-c3cnn4ncccc34)n2)C1 | binding | – | 1 µM | 74
O=C(NCCCN1CCOCC1)c1ccc(Nc2ncc(Cl)c(-c3ccc(Cl)s3)n2)cc1 | binding | competition with immobilised ligand | 1 µM | 34
O=C(Nc1ccc(Oc2ccc(F)cc2)cc1)N1CCc2ncccc2[C@H]1c1ccc(F)cc1 | cell-free assay | competition with immobilised ligand | 1 µM | 92
CN(C)c1ncc(F)c(-c2cnn3ncccc23)n1 | binding | – | 1 µM | 73
